Data taken from ChEMBL document CHEMBL3108689, “Stilbenes as κ-selective, non-nitrogenous opioid receptor antagonists” (J Nat Prod, 2014).

Legend:
[1] = biological target: Delta-type opioid receptor (Homo sapiens) (UniProt P41143); assay: Competitive antagonist activity against human delta opioid receptor overexpressed in CHO cells assessed as inhibition of DPDPE-stimulated [35S]GTP-gamma-S binding by liquid scintillation counting; assay type: functional, cell-based
Method in brief: (§1)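 CHO cells overexpressing human μ, δ or κ opioid receptor; membrane homogenates (20–40 μg protein) incubated 1 h at room temperature with 0.1 nM [35S]GTP-γ-S and 1 μM GDP in 50 mM HEPES pH 7.4, in duplicate. Agonist concentration–response curves run with or without one test-compound concentration (screen at 10 μM). Filtration, scintillation counting, normalized to basal; EC50 by four-parameter logistic; Ke = [L]/(DR − 1).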

[2] = biological target: Mu-type opioid receptor (Homo sapiens) (UniProt P35372); assay: Competitive antagonist activity against human Mu opioid receptor overexpressed in CHO cells assessed as inhibition of DAMGO-stimulated [35S]GTP-gamma-S binding by liquid scintillation counting; assay type: functional, cell-based; method in brief: as §1
[3] = biological target: Kappa-type opioid receptor (Homo sapiens) (UniProt P41145); assay: Competitive antagonist activity against human kappa opioid receptor overexpressed in CHO cells assessed as inhibition of U69,593-stimulated [35S]GTP-gamma-S binding by liquid scintillation counting; assay type: functional, cell-based; method in brief: as §1
Homo sapiens [4] = organism: Homo sapiens; assay: Selectivity ratio of Ke(app) for human Mu opioid receptor to ratio of Ke(app) for human kappa opioid receptor
Homo sapiens [5] = organism: Homo sapiens; assay: Selectivity ratio of Ke(app) for human delta opioid receptor to ratio of Ke(app) for human kappa opioid receptor

Row | Compound | Ke [1] [µM] | Ke [2] [µM] | Ke [3] [µM] | Ratio (Homo sapiens [4]) | Ratio (Homo sapiens [5])
1 | CC(C)=CCC/C(C)=C/Cc1c(O)cc(O)cc1/C=C/c1ccc(O)c(O)c1 | > 10 | > 10 | > 10 |  | 
2 | CC(C)=CCC/C(C)=C/CC/C(C)=C/Cc1c(O)cc(/C=C/c2ccc(O)cc2)cc1O | 6 | 3 | 9 | 0.33 | 0.67
3 | CC(C)=CCc1c(O)cc(/C=C/c2ccc(O)cc2)cc1O | > 10 | > 10 | > 10 |  | 
4 | CC(C)=CCC/C(C)=C/Cc1c(O)cc(/C=C/c2ccc(O)c(O)c2)cc1O | > 10 | > 10 | > 10 |  | 
5 | CC(C)=CCc1c(O)cc(/C=C/c2ccc(O)c(O)c2)cc1O | > 10 | > 10 | > 10 |  | 

Second part, the compound after the results:

Row | Ke [1] [µM] | Ke [2] [µM] | Ke [3] [µM] | Ratio (Homo sapiens [4]) | Ratio (Homo sapiens [5]) | Compound
6 | > 10 | > 10 | 0.15 | > 67 | > 67 | COc1cc(/C=C/c2cc(O)c(O)c(CC=C(C)C)c2)c(C/C=C(\C)CCC=C(C)C)c(OC)c1
7 | > 10 | > 10 | > 10 |  |  | COc1cc(/C=C/c2ccc(OC)c(O)c2CC=C(C)C)c(C/C=C(\C)CCC=C(C)C)c(OC)c1
8 | > 10 | > 10 | > 10 |  |  | COc1cc(/C=C/c2ccc(OC)c(OC)c2)c(C/C=C(\C)CCC=C(C)C)c(OC)c1
9 | > 10 | > 10 | > 10 |  |  | COc1cc(/C=C/c2ccc(OC)c(OC)c2CC=C(C)C)c(C/C=C(\C)CCC=C(C)C)c(OC)c1
10 | 2.9 | 0.57 | 0.2 | 2.9 | 14.5 | CC(C)=CCC/C(C)=C/Cc1c(O)cc(O)cc1/C=C/c1ccc(O)c(O)c1CC=C(C)C
11 | > 10 | > 10 | > 10 |  |  | COc1cc(/C=C/c2ccc(O)c(O)c2)c(C/C=C(\C)CCC=C(C)C)c(OC)c1
